Reference: ChEMBL document CHEMBL4364345, “Synthesis and evaluation of 1,3,4-oxadiazole derivatives for development as broad-spectrum antibiotics” (Bioorg Med Chem, 2019)
Converted amounts (≈) assume the structure as drawn. The source made the active and inactive calls.

Legend:
Enterococcus faecalis [1] = experiment: Synergistic antimicrobial activity against Enterococcus faecalis ATCC 29212 assessed as DIZ at 50 ug/disk incubated for 20 +/- 4 hrs in presence of rifampicin by agar disk diffusion method (reference value: 20 millimeter); format: functional; settings: read-out: DIZ
Pseudomonas aeruginosa = experiment: Antimicrobial activity against Pseudomonas aeruginosa clinical isolate at 50 ug/disk incubated for 20 +/- 4 hrs by agar disk diffusion method; format: functional; settings: read-out: DIZ
Summary of the method: (§1)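 Agar disk diffusion on Mueller-Hinton agar swab-seeded from a 0.5 McFarland inoculum (about 10^8 CFU/ml). Cellulose discs got 50 μg compound (10 μl of 5 g/L in DMSO); a 10 μL DMSO disc was the control. Incubated aerobically at 35 ± 2 °C for 20 ± 4 h, then growth-inhibition diameters measured.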

PC-3 = experiment: Cytotoxicity against human PC3 cells assessed as decrease in cell viability in MTT assay; format: cell-based
Summary of the method: (§2)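 Cell viability was measured by MTT on a robotic screening platform. Residual viability was expressed as a percentage of the mean viable cells in DMSO-treated controls. Under 25-30% viability was considered cytotoxic, and IC50 values were derived.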

Morganella morganii = experiment: Antimicrobial activity against Morganella morganii EB8clinical isolate at 50 ug/disk incubated for 20 +/- 4 hrs by agar disk diffusion method; format: functional; settings: EB8, read-out: DIZ; summary of the method: as §1
Listeria monocytogenes [2] = experiment: Synergistic antimicrobial activity against Listeria monocytogenes clinical isolate assessed as DIZ at 50 ug/disk incubated for 20 +/- 4 hrs in presence of moxalactam by agar disk diffusion method (reference value: 13 millimeter); format: functional; settings: read-out: DIZ
Escherichia coli [3] = experiment: Antimicrobial activity against clpP-TolC deficient Escherichia coli BW25113 by agar disk diffusion method; format: functional
[4] = system: Mycolicibacterium fortuitum; experiment: Antimicrobial activity against Mycobacterium fortuitum clinical isolate by broth microdilution method; format: functional
Summary of the method: (§3)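 MICs were set by broth microdilution following EUCAST guidelines, from three independent experiments reported as values or ranges. MICs were measured only where disk-diffusion inhibition diameters were 9 mm or more.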

Klebsiella pneumoniae = experiment: Antimicrobial activity against Klebsiella pneumoniae clinical isolate at 50 ug/disk incubated for 20 +/- 4 hrs by agar disk diffusion method; format: functional; settings: read-out: DIZ; summary of the method: as §1
Escherichia coli [5] = experiment: Antimicrobial activity against TolC deficient Escherichia coli BW25113 by agar disk diffusion method; format: functional
Escherichia coli [6] = experiment: Antimicrobial activity against Escherichia coli BW25113 at 10 mM/disk incubated for 20 +/- 4 hrs by agar disk diffusion method; format: functional; settings: read-out: DIZ
Bacteroides fragilis = experiment: Antimicrobial activity against Bacteroides fragilis ATCC 25285 by broth microdilution method; format: functional; summary of the method: as §3
Enterococcus faecium [7] = experiment: Antimicrobial activity against Enterococcus faecium AUS0004 at 50 ug/disk incubated for 20 +/- 4 hrs by agar disk diffusion method; format: functional; settings: read-out: DIZ; summary of the method: as §1
Enterococcus faecium [8] = experiment: Synergistic antimicrobial activity against Enterococcus faecium AUS0004 assessed as DIZ at 50 ug/disk incubated for 20 +/- 4 hrs in presence of rifampicin by agar disk diffusion method (reference value: 10 millimeter); format: functional; settings: read-out: DIZ
MDA-MB-231 = experiment: Cytotoxicity against human MDA-MB-231 cells assessed as decrease in cell viability in MTT assay; format: cell-based; summary of the method: as §2
Enterobacter cloacae = experiment: Antimicrobial activity against Enterobacter cloacae clinical isolate at 50 ug/disk incubated for 20 +/- 4 hrs by agar disk diffusion method; format: functional; settings: read-out: DIZ; summary of the method: as §1
Listeria monocytogenes [9] = experiment: Synergistic antimicrobial activity against Listeria monocytogenes clinical isolate assessed as DIZ at 50 ug/disk incubated for 20 +/- 4 hrs in presence of ofloxacin by agar disk diffusion method (reference value: 19 millimeter); format: functional; settings: read-out: DIZ
Enterococcus faecalis [10] = experiment: Antimicrobial activity against Enterococcus faecalis ATCC 29212 at 50 ug/disk incubated for 20 +/- 4 hrs by agar disk diffusion method; format: functional; settings: read-out: DIZ; summary of the method: as §1
Enterococcus faecalis [11] = experiment: Synergistic antimicrobial activity against Enterococcus faecalis ATCC 29212 assessed as DIZ at 50 ug/disk incubated for 20 +/- 4 hrs in presence of erythromycin by agar disk diffusion method (reference value: 20 millimeter); format: functional; settings: read-out: DIZ
Staphylococcus aureus [12] = experiment: Antimicrobial activity against Staphylococcus aureus ATCC 29213 at 50 ug/disk incubated for 20 +/- 4 hrs by agar disk diffusion method; format: functional; settings: read-out: DIZ; summary of the method: as §1
Listeria monocytogenes [13] = experiment: Antimicrobial activity against Listeria monocytogenes clinical isolate by broth microdilution method; format: functional; summary of the method: as §3
Staphylococcus aureus [14] = experiment: Antimicrobial activity against Staphylococcus aureus ATCC 29213 by broth microdilution method; format: functional; summary of the method: as §3
Escherichia coli [15] = experiment: Antimicrobial activity against arfA-arfB TolC deficient Escherichia coli BW25113 by agar disk diffusion method; format: functional
Enterococcus faecalis [16] = experiment: Antimicrobial activity against Enterococcus faecalis ATCC 29212 by broth microdilution method; format: functional; summary of the method: as §3
[17] = system: Staphylococcus epidermidis; experiment: Antimicrobial activity against Staphylococcus epidermidis clinical isolate by broth microdilution method; format: functional; summary of the method: as §3
Proteus mirabilis = experiment: Antimicrobial activity against Proteus mirabilis clinical isolate at 50 ug/disk incubated for 20 +/- 4 hrs by agar disk diffusion method; format: functional; settings: read-out: DIZ; summary of the method: as §1
[18] = system: Staphylococcus epidermidis; experiment: Antimicrobial activity against Staphylococcus epidermidis clinical isolate at 50 ug/disk incubated for 20 +/- 4 hrs by agar disk diffusion method; format: functional; settings: read-out: DIZ; summary of the method: as §1
Clostridium perfringens = experiment: Antimicrobial activity against Clostridium perfringens clinical isolate by broth microdilution method; format: functional
Summary of the method: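 MIC by broth microdilution following EUCAST guidelines; values or ranges from three independent experiments. MICs were determined only where the disk diffusion inhibition diameter was at least 9 mm.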

Escherichia coli [19] = experiment: Antimicrobial activity against ssrA-TolC deficient Escherichia coli BW25113 by agar disk diffusion method; format: functional
[20] = Cytotoxicity against human NHFB cells assessed as decrease in cell viability in MTT assay; format: cell-based; summary of the method: as §2
Enterococcus faecalis [21] = experiment: Synergistic antimicrobial activity against Enterococcus faecalis ATCC 29212 assessed as DIZ at 50 ug/disk incubated for 20 +/- 4 hrs in presence of gentamicin by agar disk diffusion method (reference value: 13 millimeter); format: functional; settings: read-out: DIZ
Staphylococcus aureus [22] = experiment: Antimicrobial activity against Staphylococcus aureus clinical isolate at 50 ug/disk incubated for 20 +/- 4 hrs by agar disk diffusion method; format: functional; settings: read-out: DIZ; summary of the method: as §1
Enterococcus faecium [23] = experiment: Synergistic antimicrobial activity against Enterococcus faecium AUS0004 assessed as DIZ at 50 ug/disk incubated for 20 +/- 4 hrs in presence of streptomycin by agar disk diffusion method (reference value: 22 millimeter); format: functional; settings: read-out: DIZ

| SMILES | zone of inhibition at 50 µg/disc (Pseudomonas aeruginosa) | IC50 (PC-3) | zone of inhibition at 50 µg/disc (Morganella morganii) | diameter of the inhibition zone (DIZ) (Escherichia coli [3]) | MIC [4] | zone of inhibition at 50 µg/disc (Klebsiella pneumoniae) | diameter of the inhibition zone (DIZ) (Escherichia coli [5]) | zone of inhibition at 10000 µM (Escherichia coli [6]) | MIC (Bacteroides fragilis) | zone of inhibition at 50 µg/disc (Enterococcus faecium [7]) | IC50 (MDA-MB-231) | zone of inhibition at 50 µg/disc (Enterobacter cloacae) | zone of inhibition at 50 µg/disc (Enterococcus faecalis [10]) | zone of inhibition at 50 µg/disc (Staphylococcus aureus [12]) | MIC (Listeria monocytogenes [13]) | MIC (Staphylococcus aureus [14]) | diameter of the inhibition zone (DIZ) (Escherichia coli [15]) | MIC (Enterococcus faecalis [16]) | MIC [17] | zone of inhibition at 50 µg/disc (Proteus mirabilis) | other results |
| --- | --- | --- | --- | --- | --- | --- | --- | --- | --- | --- | --- | --- | --- | --- | --- | --- | --- | --- | --- | --- | --- |
| O=C(Nc1nnc(-c2ccc(C(F)(F)F)cc2)o1)c1cccc(Cl)c1 | 6 mm | 17 µM | 6 mm | 22.3 mm | 16 to 32 µg/mL (≈ 43.5 to 87 µM) | 6 mm | 21.3 mm | 6 mm | 1 to 2 µg/mL (≈ 2.72 to 5.44 µM) | 21 mm | 23 µM | 6 mm | 20 mm | 24 mm | 8 µg/mL (≈ 21.8 µM) | 2 µg/mL (≈ 5.44 µM) | 22.6 mm | 0.125 to 1 µg/mL (≈ 0.34 to 2.72 µM) | 0.0625 to 0.25 µg/mL (≈ 0.17 to 0.68 µM) | 6 mm | zone of inhibition at 50 µg/disc (Enterococcus faecalis [1]): 23 mm; zone of inhibition at 50 µg/disc (Listeria monocytogenes [2]): 33 mm; zone of inhibition at 50 µg/disc (Enterococcus faecium [8]): 26 mm; zone of inhibition at 50 µg/disc (Listeria monocytogenes [9]): 29 mm; zone of inhibition at 50 µg/disc (Enterococcus faecalis [11]): 24 mm; zone of inhibition at 50 µg/disc [18]: 27 mm; MIC (Clostridium perfringens): 2 to 4 µg/mL (≈ 5.44 to 10.9 µM); diameter of the inhibition zone (DIZ) (Escherichia coli [19]): 22.3 mm; IC50 [20]: > 25 µM; zone of inhibition at 50 µg/disc (Enterococcus faecalis [21]): 23 mm; zone of inhibition at 50 µg/disc (Staphylococcus aureus [22]): 28 mm; zone of inhibition at 50 µg/disc (Enterococcus faecium [23]): 26 mm |
| O=C(Nc1ncc(-c2ccc(F)cc2)o1)c1ccc(Cl)cc1 | 6 mm | 2 µM | 6 mm | 13.3 mm | 32 to 64 µg/mL (≈ 101 to 202 µM) | 6 mm | 11.33 mm | 6 mm | inactive | 12 mm | 5 µM | 6 mm | 11 mm | 16 mm | 32 to 64 µg/mL (≈ 101 to 202 µM) | 0.5 to 4 µg/mL (≈ 1.58 to 12.6 µM) | 14 mm | 2 to 16 µg/mL (≈ 6.31 to 50.5 µM) | 0.25 µg/mL (≈ 0.789 µM) | 6 mm | zone of inhibition at 50 µg/disc (Enterococcus faecalis [1]): 20 mm; zone of inhibition at 50 µg/disc (Listeria monocytogenes [2]): 17 mm; zone of inhibition at 50 µg/disc (Enterococcus faecium [8]): 15 mm; zone of inhibition at 50 µg/disc (Listeria monocytogenes [9]): 15 mm; zone of inhibition at 50 µg/disc (Enterococcus faecalis [11]): 20 mm; zone of inhibition at 50 µg/disc [18]: 18 mm; MIC (Clostridium perfringens): inactive; diameter of the inhibition zone (DIZ) (Escherichia coli [19]): 13 mm; IC50 [20]: > 25 µM; zone of inhibition at 50 µg/disc (Enterococcus faecalis [21]): 16 mm; zone of inhibition at 50 µg/disc (Staphylococcus aureus [22]): 20 mm; zone of inhibition at 50 µg/disc (Enterococcus faecium [23]): 21 mm |
| O=C(Nc1nnc(-c2ccc(F)cc2)o1)c1ccc(Cl)cc1 | 6 mm | 21 µM | 6 mm | 14.3 mm | 32 µg/mL (≈ 101 µM) | 6 mm | 13 mm | 6 mm | 2 to 4 µg/mL (≈ 6.3 to 12.6 µM) | 6 mm | 25 µM | 6 mm | 6 mm | 12 mm | 4 µg/mL (≈ 12.6 µM) | 0.5 to 4 µg/mL (≈ 1.57 to 12.6 µM) | 12.3 mm | 16 µg/mL (≈ 50.4 µM) | 0.5 to 4 µg/mL (≈ 1.57 to 12.6 µM) | 6 mm | zone of inhibition at 50 µg/disc [18]: 15 mm; MIC (Clostridium perfringens): 4 µg/mL (≈ 12.6 µM); diameter of the inhibition zone (DIZ) (Escherichia coli [19]): 13 mm; IC50 [20]: > 25 µM; zone of inhibition at 50 µg/disc (Staphylococcus aureus [22]): 17 mm |
| O=C(Nc1nnc(-c2ccc(C(F)(F)F)cc2)o1)c1ccc(Cl)nc1 | 6 mm | > 25 µM | 6 mm | 27 mm | 8 µg/mL (≈ 21.7 µM) | 6 mm | 23.6 mm | 6 mm | 2 µg/mL (≈ 5.42 µM) | 23 mm | > 25 µM | 6 mm | 23 mm | 22 mm | 8 µg/mL (≈ 21.7 µM) | 2 to 4 µg/mL (≈ 5.42 to 10.8 µM) | 22.05 mm | 2 to 4 µg/mL (≈ 5.42 to 10.8 µM) | 1 to 2 µg/mL (≈ 2.71 to 5.42 µM) | 6 mm | zone of inhibition at 50 µg/disc (Enterococcus faecalis [1]): 23 mm; zone of inhibition at 50 µg/disc (Listeria monocytogenes [2]): 30 mm; zone of inhibition at 50 µg/disc (Enterococcus faecium [8]): 22 mm; zone of inhibition at 50 µg/disc (Listeria monocytogenes [9]): 30 mm; zone of inhibition at 50 µg/disc (Enterococcus faecalis [11]): 23 mm; zone of inhibition at 50 µg/disc [18]: 28 mm; MIC (Clostridium perfringens): 4 µg/mL (≈ 10.8 µM); diameter of the inhibition zone (DIZ) (Escherichia coli [19]): 27 mm; IC50 [20]: > 25 µM; zone of inhibition at 50 µg/disc (Enterococcus faecalis [21]): 23 mm; zone of inhibition at 50 µg/disc (Staphylococcus aureus [22]): 30 mm; zone of inhibition at 50 µg/disc (Enterococcus faecium [23]): 26 mm |
